According to ChEMBL document CHEMBL1158469 (J Med Chem, 2009):
The source made the active and inactive calls. The calls are words filed in the database; no cut-off is given here.

Legend:
[1] = molecular target: Bcl-2-like protein 1 (Homo sapiens) (UniProt Q07817); experiment: Inhibition of Bcl-xL at 200 uM by 1D 1H NMR binding assay
NCI-H460 = experiment: Cytotoxicity against human H460 cells assessed as cell viability after 72 hrs by ATP-LITE assay; type: functional, cell-based; conditions: NCI-H460, 72 h
Method in brief: (§1)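 ATP-LITE viability readout. Seeded 24 h before dosing (H460, H1299 at 2000 cells/well; PC3 at 3000 cells/well) in 12F2 or RPMI1640 with 5 mM L-glutamine, 5% FBS and pen/strep. Fresh 5% medium added, then compounds in 0.1% DMSO final. Viability read after 72 h treatment and normalized to DMSO-treated cells.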

[2] = Cytotoxicity against human H1299 cells assessed as cell viability after 72 hrs by ATP-LITE assay; type: functional, cell-based; conditions: NCI-H1299, 72 h; method in brief: as §1
[3] = Induction of apoptosis in human RS11846 cells after 1 to 2 days by FITC-annexin V and propidium iodide assay; type: functional, cell-based
BP3 = experiment: (§2) Induction of apoptosis in human BP3 cells after 1 to 2 days by FITC-annexin V and propidium iodide assay; type: functional, cell-based
[4] = Cytotoxicity against human PC3-ML cells assessed as cell viability after 72 hrs by ATP-LITE assay; type: functional, cell-based; method in brief: as §1
[5] = Stability in rat plasma after 1 hr at 37.5 degC; type: ADME, cell-free; conditions: read-out: Stability
Method in brief: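 Compound incubated in rat plasma for 1 h; percentage of parent remaining was reported.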

[6] = Chemical stability after 60 days at room temperature by HPLC/LC-MS analysis; type: physicochemical; conditions: 1440 h
Method in brief: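 Solid compounds stored in air at room temperature for 60 days. Stability followed by HPLC combined with LC-MS.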

Mus musculus [7] = experiment: Toxicity in human Bcl2 expressing B6 transgenic mouse administered as single dose at 72 umol/kg, ip after 24 hrs; type: organism-based; conditions: in vivo
[8] = Cytotoxicity against wild type mouse fibroblast assessed as induction of cell death at 10 uM by FITC-annexin V and propidium iodide assay; type: cell-based
Method in brief: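 Wild-type MEFs seeded at half a million per well in DMEM with 10% FCS. Next day compound added at 0, 2.5, 5.0, 7.5 or 10 μM. On the following day, floating and trypsinized adherent cells were pooled and stained with Annexin V-FITC and PI in binding buffer. Analyzed by flow cytometry, with double-negative cells counted as viable.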

[9] = Membrane permeability assessed as drug permeation at 100 uM at pH 7.2 after 8 hrs by PAMPA; type: ADME; conditions: pH 7.2, 8 h
[10] = as §2; type: functional, cell-based
[11] = Stability in rat liver microsome at 4 uM after 1 hr; type: ADME; conditions: liver microsomes, read-out: Stability
Method in brief: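 Compound incubated for 1 h in rat microsomal preparations; percentage of parent remaining was reported.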

Mus musculus [12] = experiment: Induction of spleen weight shrinkage in human Bcl2 expressing B6 transgenic mouse at 72 umol/kg, ip administered as single dose after 24 hrs; type: functional
Method in brief: (§3)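 Age- and sex-matched B6Bcl2 transgenic mice (human BCL-2/IgH minigene, B cells accumulating in spleen), free of aggressive lymphoma. Single ip injection at 72 μmol/kg in 500 μL ethanol:Cremophor EL:saline 10:10:80; controls got vehicle alone. Killed with Avertin after 24 h and spleen weighed. Shrinkage expressed as percentage of maximum spleen-weight reduction.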

Mus musculus [13] = experiment: Reduction of spleen weight in human Bcl2 expressing B6 transgenic mouse at 72 umol/kg, ip administered as single dose after 24 hrs; type: functional; design: scale not given: the % may be the effect or the level left; method in brief: as §3
Mus musculus [14] = experiment: Toxicity in human Bcl2 expressing B6 transgenic mouse at 120 umol/kg, ip administered as single dose after 24 hrs; type: organism-based; conditions: in vivo

Bcl-2-like protein 1 (Homo sapiens), sequence (Q07817 whole entry): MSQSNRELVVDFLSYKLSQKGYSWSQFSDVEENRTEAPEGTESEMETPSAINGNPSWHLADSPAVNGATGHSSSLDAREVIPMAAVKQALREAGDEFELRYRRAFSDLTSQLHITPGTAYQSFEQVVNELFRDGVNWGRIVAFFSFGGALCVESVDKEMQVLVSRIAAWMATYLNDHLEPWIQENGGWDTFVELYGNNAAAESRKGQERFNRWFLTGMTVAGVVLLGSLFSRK

| Activity [1] | EC50 [3] [µM] | remaining at 1 h [5] [%] | Stability [6] | logPe [9] [log cm/s] | EC50 [10] [nM] | remaining at 1 h, 4 µM [11] [%] | Compound | EC50 (NCI-H460) [nM] | EC50 [2] [µM] | Activity (BP3) | EC50 [4] [µM] | Activity (Mus musculus [7]) | Activity [8] [%] | Activity (Mus musculus [12]) | Activity (Mus musculus [13]) [%] | Activity (Mus musculus [14]) |
| --- | --- | --- | --- | --- | --- | --- | --- | --- | --- | --- | --- | --- | --- | --- | --- | --- |
| Active | 4.8 | – | – | – | – | – | Cc1cccc(CNC(=O)c2c(O)c(O)cc3c(O)c(-c4c(C)cc5c(C(=O)NCc6cccc(C)c6)c(O)c(O)cc5c4O)c(C)cc23)c1 | 2900 | 3.1 | Dose-dependent effect | 10.2 | – | – | – | – | – |
| – | 3 | 94 | Stable | -8.15 | 200 | 87 | CCc1ccc(CCNC(=O)c2c(O)c(O)cc3c(O)c(-c4c(C)cc5c(C(=O)NCCc6ccc(CC)cc6)c(O)c(O)cc5c4O)c(C)cc23)cc1 | 400 | 0.36 | – | 1.7 | Toxic | 80 | 85% | – | – |
| Active | – | 63 | – | -6.49 | – | 60 | Cc1cc2c(C(=O)NCCc3ccccc3)c(O)c(O)cc2c(O)c1-c1c(C)cc2c(C(=O)NCCc3ccccc3)c(O)c(O)cc2c1O | – | – | – | – | – | – | – | – | – |
| Active | – | – | – | – | – | – | Cc1cc2c(C(=O)Nc3ccccc3)c(O)c(O)cc2c(O)c1-c1c(C)cc2c(C(=O)Nc3ccccc3)c(O)c(O)cc2c1O | 3500 | 8 | – | – | – | – | – | – | – |
| Active | 9.3 | – | – | – | – | – | Cc1cc2c(C(=O)NCc3ccccc3)c(O)c(O)cc2c(O)c1-c1c(C)cc2c(C(=O)NCc3ccccc3)c(O)c(O)cc2c1O | 4600 | 3.6 | – | 13.7 | – | – | – | – | – |
| Active | 5.1 | – | – | – | 700 | – | Cc1cc2c(C(=O)NCCc3ccc(Cl)cc3)c(O)c(O)cc2c(O)c1-c1c(C)cc2c(C(=O)NCCc3ccc(Cl)cc3)c(O)c(O)cc2c1O | 1300 | – | – | – | – | – | – | – | – |
| Active | 5.6 | – | – | – | – | – | Cc1cccc(CCNC(=O)c2c(O)c(O)cc3c(O)c(-c4c(C)cc5c(C(=O)NCCc6cccc(C)c6)c(O)c(O)cc5c4O)c(C)cc23)c1 | 700 | – | – | – | – | – | – | – | – |
| Active | 3.2 | – | – | – | – | – | Cc1cc2c(Cc3ccccc3)c(O)c(O)cc2c(O)c1-c1c(C)cc2c(Cc3ccccc3)c(O)c(O)cc2c1O | 1200 | 1.28 | – | 8.3 | – | – | – | – | – |
| Active | 4.2 | – | – | – | – | – | CCC(NC(=O)c1c(O)c(O)cc2c(O)c(-c3c(C)cc4c(C(=O)NC(CC)c5ccccc5)c(O)c(O)cc4c3O)c(C)cc12)c1ccccc1 (stereo not drawn) | 1500 | – | – | – | – | – | – | – | – |
| Active | 4.6 | – | Stable | -7.71 | 410 | 90 | Cc1cc2c(C(=O)NCCc3cccc(Cl)c3)c(O)c(O)cc2c(O)c1-c1c(C)cc2c(C(=O)NCCc3cccc(Cl)c3)c(O)c(O)cc2c1O | 990 | 7.8 | – | 3.2 | Toxic | 80 | – | 40 | – |
| Active | 4.1 | – | – | – | 1100 | – | Cc1cc2c(C(=O)NC3Cc4ccccc4C3)c(O)c(O)cc2c(O)c1-c1c(C)cc2c(C(=O)NC3Cc4ccccc4C3)c(O)c(O)cc2c1O | 940 | 7.1 | – | 3 | – | – | – | – | – |

Continued, molecule first:

| Compound | Activity [1] | EC50 [3] [µM] | remaining at 1 h [5] [%] | Stability [6] | logPe [9] [log cm/s] | EC50 [10] [nM] | remaining at 1 h, 4 µM [11] [%] | EC50 (NCI-H460) [nM] | EC50 [2] [µM] | Activity (BP3) | EC50 [4] [µM] | Activity (Mus musculus [7]) | Activity [8] [%] | Activity (Mus musculus [12]) | Activity (Mus musculus [13]) [%] | Activity (Mus musculus [14]) |
| --- | --- | --- | --- | --- | --- | --- | --- | --- | --- | --- | --- | --- | --- | --- | --- | --- |
| Cc1cc2c(C(=O)Nc3cccc(C(F)(F)F)c3)c(O)c(O)cc2c(O)c1-c1c(C)cc2c(C(=O)Nc3cccc(C(F)(F)F)c3)c(O)c(O)cc2c1O | Active | 12.6 | – | – | – | – | – | 16700 | 28.7 | Dose-dependent effect | 12.2 | – | – | – | – | – |
| Cc1cc2c(C(=O)NCC3CCCCC3)c(O)c(O)cc2c(O)c1-c1c(C)cc2c(C(=O)NCC3CCCCC3)c(O)c(O)cc2c1O | Active | 4.9 | 89 | Stable | -6.67 | 900 | 90 | 410 | 4.8 | Dose-dependent effect | 3.7 | Toxic | 80 | – | – | – |
| Cc1cc2c(C(=O)NC(C)c3ccc(Cl)cc3)c(O)c(O)cc2c(O)c1-c1c(C)cc2c(C(=O)NC(C)c3ccc(Cl)cc3)c(O)c(O)cc2c1O (stereo not drawn) | Active | 5.5 | 94 | Stable | -7.92 | 1500 | 71 | 500 | 3.2 | – | 5 | Toxic | 80 | 85% | 40 | – |
| Cc1cc2c(C(=O)O)c(O)c(O)cc2c(O)c1-c1c(C)cc2c(C(=O)O)c(O)c(O)cc2c1O | inactive | > 30 | – | – | – | > 30000 | – | > 30000 | > 30 | Dose-dependent effect | > 30 | – | – | – | – | – |
| Cc1cc2c(CC(C)C)c(O)c(O)cc2c(O)c1-c1c(C)cc2c(CC(C)C)c(O)c(O)cc2c1O | Active | – | – | – | – | – | – | – | – | – | – | – | – | – | – | – |
| Cc1cc2c(C(=O)Nc3ccc(Oc4ccccc4)cc3)c(O)c(O)cc2c(O)c1-c1c(C)cc2c(C(=O)Nc3ccc(Oc4ccccc4)cc3)c(O)c(O)cc2c1O | Active | 10.8 | – | – | – | – | – | 10100 | 17 | – | 8.5 | – | – | – | – | – |
| Cc1cc2cc(O)c(O)cc2c(O)c1-c1c(C)cc2cc(O)c(O)cc2c1O | inactive | > 24.5 | – | – | – | – | – | > 10000 | 13.4 | – | > 10 | Non-toxic | – | inactive | – | – |
| Cc1cc2c(CCC(C)C)c(O)c(O)cc2c(O)c1-c1c(C)cc2c(CCC(C)C)c(O)c(O)cc2c1O | Active | – | – | – | – | – | – | – | – | – | – | – | – | – | – | – |
| Cc1cc2c(CC3CCCC3)c(O)c(O)cc2c(O)c1-c1c(C)cc2c(CC3CCCC3)c(O)c(O)cc2c1O | Active | 4.5 | 81 | – | -6.27 | – | 75 | 1800 | 10.9 | – | 11.2 | Non-toxic | – | – | – | Non-toxic |
| Cc1cc2c(C(=O)NCC3CC3)c(O)c(O)cc2c(O)c1-c1c(C)cc2c(C(=O)NCC3CC3)c(O)c(O)cc2c1O | Active | > 10 | – | – | – | – | – | – | – | – | – | – | – | – | – | – |
| Cc1cc2c(CCc3ccccc3)c(O)c(O)cc2c(O)c1-c1c(C)cc2c(CCc3ccccc3)c(O)c(O)cc2c1O | Active | 9.8 | 80 | Stable | -6.61 | 4140 | 89 | 920 | 0.58 | – | 2.4 | Non-toxic | – | – | – | Non-toxic |
| Cc1cc2c(C(=O)NCc3cccc(Cl)c3)c(O)c(O)cc2c(O)c1-c1c(C)cc2c(C(=O)NCc3cccc(Cl)c3)c(O)c(O)cc2c1O | Active | 7.3 | – | – | – | – | – | 3300 | 5.2 | Dose-dependent effect | 8.3 | – | – | – | – | – |
| Cc1cc(C)c(CNC(=O)c2c(O)c(O)cc3c(O)c(-c4c(C)cc5c(C(=O)NCc6c(C)cc(C)cc6C)c(O)c(O)cc5c4O)c(C)cc23)c(C)c1 | Active | – | – | – | – | – | – | – | – | – | – | – | – | – | – | – |
| Cc1cc2c(C(=O)NC3CCCC3)c(O)c(O)cc2c(O)c1-c1c(C)cc2c(C(=O)NC3CCCC3)c(O)c(O)cc2c1O | Active | 13.7 | – | – | – | – | – | 8500 | 8 | – | 12.2 | – | – | – | – | – |
